Experimental data: the array DNA melting data of Ke et al. (doi:10.1101/2024.01.08.574731)

What was measured:
[1] = folding enthalpy; higher = less favourable; fluorescence melt of hairpins on a sequencing array, two-state fit; settings: sodium 0.088 M
Procedure, shortened: (§1)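 Two-state fits, bootstrapped, provided melting temperature and folding enthalpy from Cy3 fluorescence normalised to pre-quench Cy3 and to control constructs. Library hairpins with annealed Cy3 and quencher oligos were imaged on a sequenced MiSeq flow cell in 50 mM Na-HEPES pH 8.0, 25 mM NaCl, at 2.5 °C intervals up to 60 °C. Four replicates were combined with inverse-variance weighting. A 9.35 °C upward shift was applied to fitted temperatures to match UV melts.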

[2] = melting temperature; fluorescence melt of hairpins on a sequencing array, two-state fit, raised by 9.35 °C to match UV melts; settings: sodium 0.088 M
Procedure, shortened: as §1

Row | Sequence | folding enthalpy [1] [kcal/mol] | Tm [2] [°C]
1 | GATGCCGGAAACAGCATC (((((.(....).))))) | -36.8 | 46
2 | GATGCCGGAAACGACACC (.((.((....)).)).) | -13.5 | 24.4
3 | GATGCGGGAAACCACACC (.((.((....)).)).) | -12.4 | 26.7
4 | GATGCGGGAAACCACATC ((((.((....)).)))) | -35.8 | 44.8
5 | GATGCTGAAAAGCATC ((((((....)))))) | -39.1 | 63
6 | GATGCTGGAAACAGCACC (.(((((....))))).) | -14.4 | 39.4
7 | GATGCTGGAAACAGCGTC ((.((((....)))).)) | -39.7 | 54.5
8 | GATGGACGAAAGTCGATC (((.(((....))).))) | -25.9 | 49.6
9 | GATGGCCCGAAAGGGATC (((..(((....)))))) | -11 | 34.3
10 | GATGGCGAAAGCCACATC ((((((....)))..))) | -7.73 | 28.8
11 | GATGGCGAAAGCCAGATC ((((((....)))..))) | -15.7 | 50
12 | GATGGCGAAAGCCATATC ((((((....)))..))) | -10.6 | 52.5
13 | GATGGCGAAAGCCCCATC ((((((....)))..))) | -7.84 | 25.5
14 | GATGGCGAAAGCCTCATC ((((((....)))..))) | -8.85 | 30.7
15 | GATGGCGAAAGCCTTATC ((((((....)))..))) | -7.22 | 25.9
16 | GATGGCGGAAACGCCACC (.(((((....))))).) | -9.71 | 43.6
17 | GATGGGCGAAAGCCAATC (((.(((....))).))) | -23.9 | 51.2
18 | GATGGGCGAAAGCCATC (((.(((....)))))) | -18.2 | 52.5
19 | GATGGGGGAAACCCCATC (((((((....))))))) | -31.2 | 65.4
20 | GATGGGGGAAACCTCATC ((((.((....)).)))) | -28.4 | 46.3
21 | GATGGGGGAAACTCCGTC ((.((.(....).)).)) | -20.2 | 38
22 | GATGGTGGAAACATCATC ((((.((....)).)))) | -28.1 | 46.1
23 | GATGGTGGAAACATCGTC ((.(.((....)).).)) | -22 | 47.8

Row | Sequence | folding enthalpy [1] [kcal/mol] | Tm [2] [°C]
24 | GATGTACGAAAGTAAATC (((.(((....))).))) | -23.9 | 35.5
25 | GATGTACGAAAGTATATC (((.(((....))).))) | -30.7 | 45.9
26 | GATGTAGCGAAAGCTATC (((..(((....)))))) | -12 | 31.4
27 | GATGTAGGAAACTACGTC ((.((((....)))).)) | -23.4 | 44.8
28 | GATGTCACGAAAGTGATC (((..(((....)))))) | -11.8 | 28.4
29 | GATGTCCGAAAGGAGATC (((.(((....))).))) | -28.9 | 50.3
30 | GATGTGGGAAACTGCATC ((((..(....)..)))) | -27.1 | 36.1
31 | GATGTTGAAAAACATC ((((((....)))))) | -35.7 | 51.6
32 | GATGTTGGAAACAACGTC ((.((((....)))).)) | -26.4 | 49
33 | GATGTTGGAAACGACATC (((((.(....).))))) | -33.6 | 47.2
34 | GATTAACGAAAGTTGATC (((.(((....))).))) | -35.2 | 44
35 | GATTACCGAAAGGTATC (((.(((....)))))) | -14.4 | 36.1
36 | GATTACGGAAACGCAATC ((((.((....)).)))) | -27.6 | 37.4
37 | GATTACGGAAACGTAGTC ((.((((....)))).)) | -25 | 38
38 | GATTACGGAAACGTGATC (((.(((....))).))) | -37.1 | 45.9
39 | GATTAGCCGAAAGGCATC (((..(((....)))))) | -7.43 | 28.5
40 | GATTAGCGAAAGCTATC (((.(((....)))))) | -12.5 | 34.7
41 | GATTAGCGAAAGCTCATC (((.(((....))).))) | -19.1 | 38.7
42 | GATTAGGGAAACCCAATC ((((.((....)).)))) | -22.4 | 31.3
43 | GATTAGGGAAACCTGATC (((.(((....))).))) | -24.1 | 38
44 | GATTCACGAAAGTGTATC (((.(((....))).))) | -25.9 | 42.7
45 | GATTCAGGAAACTGAGTC ((.((((....)))).)) | -31.1 | 38.5
